# Laboratory results reported in article PMC5708124 (Nature microbiology, 2017).
# Assays:
# [1] = test system: Pf ABS parasites and GAMs; details: cited from earlier work
# [2] = test system: PfMDR1 mutant lines versus parental ABS parasites (Dd2-B2, FCB); assay: Drug susceptibility profiling of HHQ-resistant lines in ABS parasites; type: cell-based, Plasmodium falciparum
# [3] = test system: PfMDR1^selY290F late rings; assay: Hb endocytosis by Western blot; type: cell-based, Plasmodium falciparum; details: 5′ the IC50 for 5 h
# Summary of the method: (§1)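 Sorbitol-synchronized parasites were exposed to test compound at 5x IC50 for 5 h, starting at the late ring stage. Lysates were blotted to nitrocellulose and probed overnight at 4°C with rabbit anti-human Hb (1:5,000) and anti-β-actin (1:2,000). Detection was by ECL. Hb band intensities were normalized to β-actin and compared with untreated controls. Repeated on 3–4 independent occasions.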
# [4] = test system: NF54^Pfs16 late-stage GAMs; assay: Image-based late-stage gametocyte inhibition assay; type: cell-based, Plasmodium falciparum; details: in words
# Summary of the method: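 Day-8 stage IV gametocytes were MACS-purified and set at 10% parasitemia and 0.1% Hct, with 0.4% DMSO final. They were incubated 72 h at 37°C in 5% O₂/5% CO₂/90% N₂, then stained overnight with MitoTracker Red CM-H₂XRos. Confocal imaging counted viable mature gametocytes per imaged area; 5 μM puromycin was the control. Screening used 2 μM in triplicate. Potency used serial dilutions up to 40 μM, three per log, on two independent occasions.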
# [5] = test system: NITD609-R^Dd2 clone #2 (PfATP4 mutant line); assay: Imaging-based asexual blood stage high-throughput assay; type: cell-based, Plasmodium falciparum; details: read-out: ABS IC50, 72 h
# Summary of the method: (§2)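 Sorbitol-synchronized parasites were seeded at 2% parasitemia and 0.3% Hct and exposed to test compound for 72 h at 37°C in 5% O₂/5% CO₂/90% N₂. Cells were then permeabilized with 0.01% Triton X-100, 0.001% saponin and 5 mM EDTA, and stained with 0.5 μg/mL DAPI for at least 6 h at room temperature in the dark. Confocal imaging used 405 nm excitation. Parasites were counted from spot size and intensity. Two independent cultures.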
# [6] = test system: HEK293 human embryonic kidney cell line; assay: HEK293 cytotoxicity; type: cell-based; details: at 40 μM, 72 h
# Summary of the method: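 Cells were grown in DMEM with 10% fetal calf serum and seeded at 2,000 cells/well, then left overnight at 37°C in 5% CO₂ to adhere. Test compound was added as a serial dilution with a maximum of 40 μM, at 0.4% DMSO final, for 72 h. Medium was then replaced with serum-free DMEM containing 44 μM resazurin for 4–6 h. Fluorescence was read at 530/595 nm. Two biological replicates.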
# [7] = test system: Dd2-B2 parasites; assay: Heme fractionation assay; type: cell-based, Plasmodium falciparum
# [8] = test system: Dd2 (multidrug-resistant) ABS parasites; assay: Imaging-based asexual blood stage high-throughput assay; type: cell-based, Plasmodium falciparum; details: read-out: ABS IC50; multidrug-resistant Dd2, 72 h
# [9] = test system: 3D7 (drug-sensitive) ABS parasites; assay: Imaging-based asexual blood stage high-throughput assay; type: cell-based, Plasmodium falciparum; details: read-out: ABS IC50; drug-sensitive 3D7, 72 h
# Summary of the method: as §2
# [10] = test system: cultured P. berghei liver-stage parasites; details: cited from earlier work
# [11] = test system: P. berghei ANKA MRA868 GAMs, Anopheles stephensi mosquitoes; assay: In vivo transmission-blocking effect; set-up: species or system P. berghei in CD-1 mice; details: mice given two doses 12 h apart: 100 mg/kg GNF compounds, 30 mg/kg DHA
# [12] = test system: male GAM exflagellation; assay: Male GAM exflagellation of GAM cultures used for membrane feeding; type: cell-based, Plasmodium falciparum; details: GAM cultures exposed at 3x late-stage IC50
# [13] = test system: P. berghei ANKA MRA868 ABS parasites; assay: 4-day Peters test; type: in vivo, P. berghei in CD-1 mice; details: 4 doses, 96 h post infection
# Summary of the method: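 Female CD-1 mice (5 weeks old, 22–25 g; four per group) were infected intraperitoneally with 1x10⁶ parasites. The test compound was given intraperitoneally at 2, 24, 48 and 72 h after infection, in 20% DMSO in water. Controls were solvent only and DHA at 30 mg/kg. Parasitemia was read by microscopy at 96 h. Groups were randomized and blinded. The 100 mg/kg groups were tested once.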
# [14] = test system: NF54^Pfs16 early-stage GAMs; assay: Luciferase-based early-stage gametocyte inhibition assay; type: cell-based, Plasmodium falciparum; details: in words
# Summary of the method: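 Gametocytes on day 1 of gametocytogenesis were set at 10% parasitemia and 0.5% Hct. They were kept in medium with 50 mM N-acetyl-D-glucosamine, refreshed daily. Compound was added at 0.4% DMSO final. Controls were DMSO (0% inhibition) and 5 μM puromycin (100% inhibition). After 72 h at 37°C in 5% O₂/5% CO₂/90% N₂, Steadylite was added, followed by 60 min lysis at room temperature and a luminescence read. Potency used serial dilutions up to 40 μM, three per log, on two independent occasions.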
# [15] = test system: compound-exposed Pf GAMs in Anopheles stephensi mosquitoes; assay: Membrane-feeding assay with A. stephensi mosquitoes; type: in vivo, Plasmodium falciparum
# Summary of the method: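 Day-12 gametocytes were treated 3 days at 1x or 3x their late-stage IC50, with compound refreshed daily, then held 4 days without compound. Controls were 0.25% DMSO and methylene blue at 3x. Stage V cultures (50% Hct, 0.01–0.16% parasitemia) were membrane-fed for 30 min to A. stephensi, kept at 26°C and 78% RH. Midguts were dissected on day 7–8, stained with mercurochrome and oocysts counted blind. Prevalence is the percentage of mosquitoes with at least one oocyst.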
# [16] = test system: PfMDR1^selY290F parasites; assay: Heme fractionation assay; type: cell-based, Plasmodium falciparum; details: PfMDR1^selY290F
# Summary of the method: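 Early ring-stage, sorbitol-synchronized parasites were exposed to test compound at 0.1, 0.25, 0.5, 1 and 2x the ABS IC50. Heme species were fractionated and normalized to the number of cells analyzed, counted by flow cytometry of an aliquot. Significance was tested by two-tailed t-tests.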
# [17] = test system: Dd2-B2 late rings; assay: Hb endocytosis by Western blot; type: cell-based, Plasmodium falciparum; details: 5′ the IC50 for 5 h, normalized to DMSO control
# Summary of the method: as §1
# [18] = all exposure levels up to 2′ IC50, 32 h
structure (smiles),measurement,setting,value
CC(=O)N1CCN(c2ccc(CN(C(=O)/C=C/c3ccc(C(C)(C)C)cc3)[C@@H](Cc3ccccc3)C(=O)N3CCN(Cc4ccc(C#N)cc4)CC3)cc2)CC1 [ACT-451840],activity against Pf ABS parasites and GAMs,[1],low nanomolar
same,fold decreased susceptibility versus Dd2-B2,[2]; PfMDR1^edF1072L,16 fold
same,fold decreased susceptibility versus Dd2-B2,[2]; PfMDR1^edS1075I,5.5 fold
same,fold decreased susceptibility versus Dd2-B2,[2]; PfMDR1^selY290F,45 fold
CCOC(=O)C1=C(C)NC2=C(C(=O)CC(c3ccc(OC)c(OC)c3)C2)C1c1ccccc1Cl (centres unmarked) [GNF-Pf-5660],Hb levels within parasites,[3],unchanged
same,late-stage gametocytocidal activity,[4],potent
same,IC50,[5],< 25 nM
same,inhibition of HEK293 cells,[6],no inhibition
same,fold decrease in Hz levels compared with untreated controls,[7]; 0.1′ the IC50 value,1.5 fold
same,fold reduction in Hz levels,[7]; 0.25′ to 2′ IC50,2.3 fold
same,Hb concentration per parasite,[7]; [18],unchanged
same,free heme concentration per parasite,[7]; [18],unchanged
same,IC50,[8],< 25 nM
same,IC50,[9],< 25 nM
same,activity against liver-stage parasites,[10],inactive
same,reduction in oocyst burden,[11],21%
same,reduction in the number of infected mosquitoes,[11],25%
same,reduction in male GAM exflagellation rates,[12],98%
same,reduction of parasitemia compared to vehicle-treated mice,[13]; 70 mg/kg intraperitoneal,22%
same,reduction of parasitemia compared to vehicle-treated mice,[13]; 100 mg/kg intraperitoneal,65%
same,early-stage gametocytocidal activity,[14],potent
same,reduction in oocyst density per infected mosquito midgut,[15]; GAMs pre-treated at 3x late-stage IC50,95–99%
same,reduction in infection prevalence (percentage of infected mosquitoes),"[15]; GAMs pre-treated at 3x late-stage IC50, 3 days, then 4 days without compound",97%
same,fold higher exposure levels than in Dd2-B2 giving similar profile of reduced Hz and total heme iron,[16],> 160 fold
same,reduction of Hb levels within parasites,[17],32%
same,fold increase in IC50 compared to parental Dd2-B2,"[2]; GNF-Pf-5660-selected clone 2B6H1, PfMDR1 Y290F (AB 100%)",248 fold
